Test [1] concerns MH60. Description: Growth inhibition of IL-6-independent mouse MH60 cells after 72 hrs by MTT assay. As to conditions: MH60, 72 h. Format: functional, cell-based. Summed up:
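Mouse B-cell/myeloma hybridoma MH-60 subline adapted to grow without IL-6 (rhIL-6 withdrawn gradually), kept in RPMI 1640 + 10% FCS with no rhIL-6. 0.5 × 10^4 cells/well pre-incubated 24 h at 37 °C, 5% CO2, then exposed 72 h to graded compound concentrations. MTT read-out; mean with standard errors of 3–4 experiments.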
(In general: Tetrazolium dyes change colour on reduction, which living cells bring about.)

Test [2] deals with MH60. Briefly: Growth inhibition of IL6-dependent mouse MH60 cells after 72 hrs by MTT assay in presence of human recombinant IL6. As to conditions: MH60, 72 h. Format: functional, cell-based. An outline of the steps:
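IL-6-dependent MH-60 mouse B-cell/myeloma hybridoma kept in RPMI 1640 + 10% FCS containing 0.5 ng/mL recombinant human IL-6. 0.5 × 10^4 cells/well in rhIL-6 medium pre-incubated 24 h at 37 °C, 5% CO2, then treated 72 h with graded compound concentrations. Growth by MTT; mean with standard errors of 3–4 experiments.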

Where only a bound is given, the exact number is not on record here.

By IC50 is commonly meant the concentration at which inhibition is half-maximal.

In the case of `CC(=O)O[C@H]1[C@H]2O[C@]23[C@@H]2CC[C@@H]4C[C@@H](O)CC[C@]4(C)[C@H]2CC[C@]3(C)[C@H]1c1ccc(=O)oc1` [CINOBUFAGIN], the IC50 in the test on MH60 [1] and with MH60 [2] was more than 56.3 µM throughout.

Take `C[C@]12CC[C@H](O)C[C@H]1CC[C@@H]1[C@@H]2CC[C@]2(C)[C@@H]([C@]34C=CC(=O)O[C@H]3O4)CC[C@]12O`: the IC50 in the test on MH60 [1] and in the test with MH60 [2] was more than 62.2 µM in each case.

`CC(=O)O[C@H]1CC[C@@]2(C)[C@H](CC[C@@H]3[C@@H]2CC[C@]2(C)[C@@H]([C@]45C=CC(=O)O[C@H]4O5)C[C@H]4O[C@]342)C1`: the IC50 with MH60 [1] was more than 56.6 µM; with MH60 [2], 5.3 µM.

With `CCCCC(=O)O[C@H]1CC[C@@]2(C)[C@H](CC[C@@H]3[C@@H]2CC[C@]2(C)[C@@H]([C@]45C=CC(=O)O[C@H]4O5)C[C@H]4O[C@]342)C1`, the values for the IC50 with MH60 [1] and with MH60 [2] were more than 53.2 µM and 11.6 µM, respectively.

For `CCCC(=O)O[C@H]1CC[C@@]2(C)[C@H](CC[C@@H]3[C@@H]2CC[C@]2(C)[C@@H]([C@@]45C=CC(=O)O[C@@H]4O5)C[C@H]4O[C@]342)C1`, the IC50 in the test with MH60 [1] was 17.5 µM; in the test with MH60 [2] it was 2 µM.

Turning to `C[C@]12CCC(=O)C[C@H]1CC[C@@H]1[C@@H]2CC[C@]2(C)[C@@H]([C@@]34C=CC(=O)O[C@@H]3O4)C[C@H]3O[C@]132`, the results for the IC50 in the test on MH60 [1] and in the test with MH60 [2] were 4.3 µM and 1.3 µM, respectively.

For `C[C@]12CC[C@H](O)C[C@H]1CC[C@@H]1[C@@H]2CC[C@]2(C)[C@@H](c3ccc(=O)oc3)CC[C@]12O` [BUFALIN], the figures for the IC50 in the test on MH60 [1] and in the test with MH60 [2] were more than 64.8 µM and 31.9 µM, respectively.

For `C[C@]12CC[C@H](OC=O)C[C@H]1CC[C@@H]1[C@@H]2CC[C@]2(C)[C@@H](c3ccc(=O)oc3)C[C@H]3O[C@]132`, the IC50 with MH60 [1] and in the test on MH60 [2] was more than 60.7 µM each time.

Regarding `CC(=O)O[C@H]1C[C@]2(O)[C@@H]3CC[C@@H]4C[C@@H](O)CC[C@]4(C)[C@H]3CC[C@]2(C)[C@H]1c1ccc(=O)oc1` [BUFOTALIN], the IC50 with MH60 [1] and in the test with MH60 [2] was more than 56.2 µM each time.

Consider `C[C@]12CCC(=O)C[C@H]1CC[C@@H]1[C@@H]2CC[C@]2(C)[C@@H](c3ccc(=O)oc3)C[C@H]3O[C@]132`, for which the IC50 in the test with MH60 [1] worked out at 8.4 µM; in the test with MH60 [2], 2.4 µM.

In the case of `CCCCC(=O)O[C@H]1CC[C@@]2(C)[C@H](CC[C@@H]3[C@@H]2CC[C@]2(C)[C@@H]([C@@]45C=CC(=O)O[C@@H]4O5)C[C@H]4O[C@]342)C1`, the half-inhibitory concentration (IC50) with MH60 [1] is 19.1 µM; in the test on MH60 [2] it was 6.4 µM.

Turning to `C[C@]12CC[C@H](O)C[C@H]1CC[C@@H]1[C@@H]2CC[C@]2(C)[C@@H](c3ccc(=O)oc3)C[C@H]3O[C@]132` [BUFOGENIN], the IC50 in the test on MH60 [1] was more than 65.1 µM; in the test with MH60 [2] it was 22.9 µM.

`CCCC(=O)O[C@H]1CC[C@@]2(C)[C@H](CC[C@@H]3[C@@H]2CC[C@]2(C)[C@@H]([C@]45C=CC(=O)O[C@H]4O5)C[C@H]4O[C@]342)C1`: the IC50 in the test with MH60 [1] was more than 54.8 µM; with MH60 [2], 9.4 µM.

Consider `C[C@]12CCC(=O)C[C@H]1CC[C@@H]1[C@@H]2CC[C@]2(C)[C@@H]([C@]34C=CC(=O)O[C@H]3O4)C[C@H]3O[C@]132`, for which the figures for the IC50 in the test on MH60 [1] and in the test with MH60 [2] were 8.3 µM and 4.3 µM, respectively.

As for `C[C@]12CC[C@H](O)C[C@H]1CC[C@@H]1[C@@H]2CC[C@]2(C)[C@@H]([C@]34C=CC(=O)O[C@H]3O4)C[C@H]3O[C@]132`, the IC50 is more than 62.5 µM with MH60 [1] and 24.8 µM in the test on MH60 [2].

`C[C@]12CC[C@H](OC=O)C[C@H]1CC[C@@H]1[C@@H]2CC[C@]2(C)[C@@H]([C@]34C=CC(=O)O[C@H]3O4)C[C@H]3O[C@]132`: the figures for the IC50 with MH60 [1] and with MH60 [2] were more than 58.4 µM and 8.9 µM, respectively.

Take `CC(=O)O[C@@H]1[C@H]2O[C@]23[C@@H]2CC[C@@H]4C[C@@H](O)CC[C@]4(C)[C@H]2CC[C@]3(C)[C@H]1[C@@]12C=CC(=O)O[C@@H]1O2`: the IC50 with MH60 [1] and in the test on MH60 [2] was more than 54.2 µM each time.

Take `C[C@]12CC[C@H](OC=O)C[C@H]1CC[C@@H]1[C@@H]2CC[C@]2(C)[C@@H]([C@@]34C=CC(=O)O[C@@H]3O4)C[C@H]3O[C@]132`: the IC50 with MH60 [1] came to 12.9 µM; in the test on MH60 [2] it was 5.6 µM.

For `CC(=O)O[C@H]1CC[C@@]2(C)[C@H](CC[C@@H]3[C@@H]2CC[C@]2(C)[C@@H]([C@@]45C=CC(=O)O[C@@H]4O5)C[C@H]4O[C@]342)C1`, the 50% inhibitory concentration (IC50) was found to be 21.9 µM in the test on MH60 [1] and 14.3 µM in the test on MH60 [2].

As for `CC(=O)O[C@H]1CC[C@@]2(C)[C@H](CC[C@@H]3[C@@H]2CC[C@]2(C)[C@@H](c4ccc(=O)oc4)C[C@H]4O[C@]342)C1`, the IC50 in the test with MH60 [1] and in the test with MH60 [2] was more than 58.7 µM each time.

Regarding `CC(C)(C)C(=O)O[C@H]1CC[C@@]2(C)[C@H](CC[C@@H]3[C@@H]2CC[C@]2(C)[C@@H]([C@@]45C=CC(=O)O[C@@H]4O5)C[C@H]4O[C@]342)C1`, the IC50 in the test with MH60 [1] was determined as 34 µM; in the test on MH60 [2], 18.1 µM.

In the case of `CC(C)(C)C(=O)O[C@H]1CC[C@@]2(C)[C@H](CC[C@@H]3[C@@H]2CC[C@]2(C)[C@@H]([C@]45C=CC(=O)O[C@H]4O5)C[C@H]4O[C@]342)C1`, the IC50 was more than 53.2 µM with MH60 [1] and 6.8 µM in the test with MH60 [2].

As to `CC(=O)O[C@@H]1[C@H]2O[C@]23[C@@H]2CC[C@@H]4C[C@@H](O)CC[C@]4(C)[C@H]2CC[C@]3(C)[C@H]1[C@]12C=CC(=O)O[C@H]1O2`, the IC50 in the test on MH60 [1] and in the test with MH60 [2] was more than 54.2 µM in each case.

Take `C[C@]12CC[C@H](O)C[C@H]1CC[C@@H]1[C@@H]2CC[C@]2(C)[C@@H]([C@@]34C=CC(=O)O[C@@H]3O4)CC[C@]12O`: the IC50 in the test on MH60 [1] and in the test with MH60 [2] was more than 62.2 µM each time.

Regarding `C[C@]12CC[C@H](O)C[C@H]1CC[C@@H]1[C@@H]2CC[C@]2(C)[C@@H]([C@@]34C=CC(=O)O[C@@H]3O4)C[C@H]3O[C@]132`, the IC50 amounted to 45 µM in the test on MH60 [1] and 18.3 µM in the test on MH60 [2].

Values taken from ChEMBL document CHEMBL1148977, “Inhibitory effects of bufadienolides on interleukin-6 in MH-60 cells” (J Nat Prod, 2004).
